Data published in publication PMC11451551 (Science Advances, 2024).

What was measured:
Molt-4 cells = test: Cell viability assay; type: cell-based, human
Procedure, shortened: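 Molt-4 or RS4;11 leukaemia cells were plated at 50,000 per well in medium with 10% human serum. They were exposed 48 h to a threefold dilution series of test compound, 5 to 0.020 μM, each concentration in duplicate on at least three occasions. Viable cells were read by CellTiter-Glo luminescence, and EC50 was taken from a sigmoidal fit.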

[1] = tested on: circulating platelets in SCID/bg mice; test: Assessment of platelet levels in mice; type: in vivo, mouse; conditions: single dose: 9 0.1 mg/kg iv, 10 0.6 mg/kg iv, navitoclax 50 mg/kg oral
Procedure, shortened: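 Female SCID/bg mice were randomised (15 per group) and given one dose of vehicle or test compound, intravenously or by oral gavage. At 6, 72 and 168 h, five mice per group were bled from the retro-orbital plexus under sevoflurane into heparinised vials and then euthanised without recovery. Platelets were counted on an automated haematology analyser; results are group means with SEM.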

[2] = tested on: digitonin-permeabilized Molt-4 cells; test: Permeabilized cell JC-1 assay; type: cell-based, human
Procedure, shortened: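 Molt-4 cells were washed into DTEB buffer (trehalose, KCl, EDTA/EGTA, 0.1% BSA, succinate, 10 mM Hepes-KOH pH 7.5) containing 2 μM JC-1, 0.01% digitonin, 10 mM β-mercaptoethanol and oligomycin (20 μg/ml). After 10 min at room temperature they were diluted with an equal volume of buffer and test compound was added. DMSO was the negative control; FCCP 10 μM final defined 100% depolarization. Fluorescence at 590 nm was read every 10 min, 37°C, 1–3 h. EC50 from % depolarization.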

anesthetized beagle dogs = test: in vivo; type: in vivo, dog; conditions: for effect on cardiovascular parameters / effect on platelets: iv bolus
in vivo = type: in vivo, dog; conditions: male, beagle, dog, in vivo, 0.3 mg/kg
H1650 tumors = test: H1650 xenograft efficacy in SCID/bg mice; type: in vivo, mouse
Procedure, shortened: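 H1650 or PC-9 NSCLC cells (RPMI 1640, 10% heat-inactivated FBS, ≤5 passages, mycoplasma-free) were injected subcutaneously at 5×10^6 cells into the right flank of 8-week-old female SCID/bg mice (~22 g). Docetaxel was given 7.5 mg/kg iv QDx1 and conjugates intraperitoneally. In the single-dose study (H1650 only), tumours were ~200 mm³ and treatment began on day 9, QDx1. In the other study, treatment began on day 10, Q7D×2. Volumes are means of eight tumours.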

SMILES | effect on platelets at 6 hours [1] | Permeabilized Molt-4 EC50 [2] | effect on cardiovascular parameters (anesthetized beagle dogs) | effect on platelets (anesthetized beagle dogs) | further results
CNCCOC12CC3(C)CC(C)(CC(Cn4ncc(-c5ccc(N6CCc7cccc(C(=O)Nc8nc9ccccc9s8)c7C6)nc5C(=O)O)c4C)(C3)C1)C2 [compound 9] | severe thrombocytopenia | subnanomolar | marked changes in cardiovascular parameters | expected thrombocytopenia | EC50 (Molt-4 cells; read-out: Molt-4 cell EC50, 10% human serum, 48 h): 8 nM
Cc1c(-c2ccc(N3CCc4cccc(C(=O)Nc5nc6ccccc6s5)c4C3)nc2C(=O)O)cnn1CC12CC3(C)CC(C)(C1)CC(OCCNCCS(=O)(=O)O)(C3)C2 [compound 10] | no significant reduction of platelet number | subnanomolar | only minimal to moderate effects on cardiovascular parameters | no decrease in platelets | loss of Molt-4 activity relative to 9 (Molt-4 cells): over 30 fold
Cc1c(-c2ccc(N3CCc4cccc(C(=O)Nc5nc6ccccc6s5)c4C3)nc2C(=O)O)cnn1CC12CC3(C)CC(C)(C1)CC(OCCNCC[C@H](O)CO)(C3)C2 [compound 11] | – | – | – | – | effect on cardiovascular function (anesthetized beagle dogs; 0.3 mg/kg per minute): cardiovascular collapse in both animals; effect on cardiovascular function (anesthetized beagle dogs; 0.01 and 0.1 mg/kg per minute): no impact on blood pressure or other indices of cardiovascular function; plasma concentration without impact on cardiovascular function (anesthetized beagle dogs; infusion 0.01 and 0.1 mg/kg per minute): ≤ 447 ng/mL; estimated cardiovascular TI (dog tolerated plasma level vs free 11 in monkeys) (anesthetized beagle dogs; male, beagle, dog, in vivo): > 65 fold; Cmax (in vivo): 1020 ng/mL
CC(=O)O[C@@]12CO[C@@H]1C[C@H](O)[C@@]1(C)C(=O)[C@H](O)C3=C(C)[C@@H](OC(=O)[C@H](O)[C@@H](NC(=O)OC(C)(C)C)c4ccccc4)C[C@@](O)([C@@H](OC(=O)c4ccccc4)[C@H]21)C3(C)C [docetaxel] | – | – | – | – | tumor growth inhibition (TGI) (H1650 tumors; 7.5 mg/kg iv QDx1, alone (single-dose ADC study)): 81%; time by which all tumors were relapsed (H1650 tumors; single agent): ≤ 46 days
CC1(C)CCC(c2ccc(Cl)cc2)=C(CN2CCN(c3ccc(C(=O)NS(=O)(=O)c4ccc(N[C@H](CCN5CCOCC5)CSc5ccccc5)c(S(=O)(=O)C(F)(F)F)c4)cc3)CC2)C1 [navitoclax, reference compound] | severe thrombocytopenia | – | – | – | –
